{
  "source": "ChEMBL document CHEMBL1126783",
  "about": "“Design of potent, cyclic peptide bradykinin receptor antagonists from conformationally constrained linear peptides” (J Med Chem, 1993)",
  "key": {"B2 bradykinin receptor [1]": {"target": "T1, B2 bradykinin receptor (Cavia porcellus, UniProt O70526)", "T1 sequence (O70526 whole entry)": "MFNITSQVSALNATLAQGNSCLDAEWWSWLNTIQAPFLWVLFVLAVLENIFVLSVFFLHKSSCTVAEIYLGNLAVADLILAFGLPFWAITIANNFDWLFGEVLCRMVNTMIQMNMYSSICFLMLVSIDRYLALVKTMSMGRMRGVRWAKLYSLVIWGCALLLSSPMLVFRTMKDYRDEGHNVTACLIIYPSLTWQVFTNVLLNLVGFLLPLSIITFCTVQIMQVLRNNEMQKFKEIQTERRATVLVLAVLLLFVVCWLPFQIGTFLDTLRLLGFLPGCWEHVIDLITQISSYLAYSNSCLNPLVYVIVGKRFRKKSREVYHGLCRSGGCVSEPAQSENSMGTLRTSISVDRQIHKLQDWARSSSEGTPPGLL", "assay": "Antagonism against bradykinin receptor B2 in guinea pig ileal tissue", "format": "functional", "conditions": "read-out: pA2 (converted)", "how_it_was_run": "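Functional antagonism recorded as pA2 in isolated guinea pig ileal tissue, a preparation that expresses only B2 receptors. The procedure follows conventional, previously reported methods.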"}, "B2 bradykinin receptor [2]": {"target": "T1, B2 bradykinin receptor", "assay": "Binding affinity against [3H]bradykinin binding to bradykinin receptor B2 in guinea pig ileal membrane", "format": "cell membranes", "how_it_was_run": "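Competition binding against [³H]bradykinin on guinea pig ileal membrane preparations, with affinity given as Ki following a previously described method. The ileum expresses only B2 receptors.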"}},
  "note": "Where a SMILES comes first, the peptide text is derived from it. Bridges are numbered along the chain shown (N, C = ends). [ ]: non-standard residue; d: D form. Oic = O=C(O)[C@@H]1C[C@@H]2CCCC[C@@H]2N1; Hyp = O=C(O)[C@@H]1C[C@@H](O)CN1; dTic = O=C(O)[C@H]1Cc2ccccc2CN1",
  "data": [
    {"smiles": "NC(N)=NCCC[C@@H](N)C(=O)N[C@@H](CCCN=C(N)N)C(=O)N[C@H]1CSSC[C@@H](C(=O)N2Cc3ccccc3C[C@@H]2C(=O)N2[C@H](C(=O)N[C@@H](CCCN=C(N)N)C(=O)O)C[C@@H]3CCCC[C@@H]32)NC(=O)[C@H](Cc2ccccc2)NC(=O)CNC(=O)[C@@H]2CCCN2C1=O", "note": "(H-[dR]RCPGFC[dTic][Oic]R-OH; disulfide 3-7)", "values": [
      {"measurement": "Kb", "setting": "B2 bradykinin receptor [1]", "result": 501, "unit": "nM"}
    ]},
    {"smiles": "CN(CC(=O)N(C)[C@@H](Cc1ccccc1)C(=O)N[C@@H](CO)C(=O)N1Cc2ccccc2C[C@@H]1C(=O)N1C2CCCCC2C[C@H]1C(=O)N[C@@H](CCCN=C(N)N)C(=O)O)C(=O)[C@@H]1C[C@H](O)CN1C(=O)[C@@H]1CCCN1C(=O)[C@H](CCCN=C(N)N)NC(=O)[C@H](N)CCCN=C(N)N", "note": "(some centres not stated)", "values": [
      {"measurement": "Ki", "setting": "B2 bradykinin receptor [2]", "result": 1690, "unit": "nM"}
    ]},
    {"smiles": "CC(NC(=O)[C@@H]1C[C@H](O)CN1C(=O)[C@@H]1CCCN1C(=O)[C@H](CCCN=C(N)N)NC(=O)[C@H](N)CCCN=C(N)N)C(=O)N[C@@](C)(Cc1ccccc1)C(=O)N[C@@H](CO)C(=O)N1Cc2ccccc2C[C@@H]1C(=O)N1C2CCCCC2C[C@H]1C(=O)N[C@@H](CCCN=C(N)N)C(=O)O", "note": "(some centres not stated)", "values": [
      {"measurement": "Ki", "setting": "B2 bradykinin receptor [2]", "result": 3030, "unit": "nM"}
    ]},
    {"smiles": "N=C(N)NCCC[C@@H](N)C(=O)N[C@@H](CCCNC(=N)N)C(=O)N[C@H]1CSSC[C@@H](C(=O)N[C@@H](CO)C(=O)N2Cc3ccccc3C[C@@H]2C(=O)N2[C@H](C(=O)N[C@@H](CCCNC(=N)N)C(=O)O)C[C@@H]3CCCC[C@@H]32)NC(=O)CNC(=O)[C@@H]2CCCN2C1=O", "note": "(H-[dR]RCPGCS[dTic][Oic]R-OH; disulfide 3-6)", "values": [
      {"measurement": "Kb", "setting": "B2 bradykinin receptor [1]", "result": 240, "unit": "nM"}
    ]},
    {"smiles": "NC(N)=NCCC[C@@H](N)C(=O)N[C@@H](CCCN=C(N)N)C(=O)N1CCC[C@H]1C(=O)N1C[C@H](O)C[C@H]1C(=O)NCC(=O)N[C@@H](Cc1ccccc1)C(=O)N[C@@H](CO)C(=O)N1Cc2ccccc2C[C@@H]1C(=O)N1[C@H](C(=O)N[C@@H](CCCN=C(N)N)C(=O)O)C[C@@H]2CCCC[C@@H]21", "note": "(H-[dR]RP[Hyp]GFS[dTic][Oic]R-OH)", "values": [
      {"measurement": "Kb", "setting": "B2 bradykinin receptor [1]", "result": 1.51, "unit": "nM"},
      {"measurement": "Ki", "setting": "B2 bradykinin receptor [2]", "result": 0.08, "unit": "nM"}
    ]},
    {"smiles": "CN(C(=O)CNC(=O)[C@@H]1C[C@H](O)CN1C(=O)[C@@H]1CCCN1C(=O)[C@H](CCCN=C(N)N)NC(=O)[C@H](N)CCCN=C(N)N)[C@@H](Cc1ccccc1)C(=O)N[C@@H](CO)C(=O)N1Cc2ccccc2C[C@@H]1C(=O)N1C2CCCCC2C[C@H]1C(=O)N[C@@H](CCCN=C(N)N)C(=O)O", "note": "(some centres not stated)", "values": [
      {"measurement": "Kb", "setting": "B2 bradykinin receptor [1]", "result": 2510, "unit": "nM"},
      {"measurement": "Ki", "setting": "B2 bradykinin receptor [2]", "result": 26.5, "unit": "nM"}
    ]},
    {"smiles": "CC(NC(=O)[C@@H]1C[C@H](O)CN1C(=O)[C@@H]1CCCN1C(=O)[C@H](CCCN=C(N)N)NC(=O)[C@H](N)CCCN=C(N)N)C(=O)N[C@@H](Cc1ccccc1)C(=O)N[C@@H](CO)C(=O)N1Cc2ccccc2C[C@@H]1C(=O)N1C2CCCCC2C[C@H]1C(=O)N[C@@H](CCCN=C(N)N)C(=O)O", "note": "(some centres not stated)", "values": [
      {"measurement": "Ki", "setting": "B2 bradykinin receptor [2]", "result": 82.3, "unit": "nM"}
    ]},
    {"smiles": "C[C@@](Cc1ccccc1)(NC(=O)CNC(=O)[C@@H]1C[C@H](O)CN1C(=O)[C@@H]1CCCN1C(=O)[C@H](CCCN=C(N)N)NC(=O)[C@H](N)CCCN=C(N)N)C(=O)N[C@@H](CO)C(=O)N1Cc2ccccc2C[C@@H]1C(=O)N1C2CCCCC2C[C@H]1C(=O)N[C@@H](CCCN=C(N)N)C(=O)O", "note": "(some centres not stated)", "values": [
      {"measurement": "Kb", "setting": "B2 bradykinin receptor [1]", "result": 12.6, "unit": "nM"},
      {"measurement": "Ki", "setting": "B2 bradykinin receptor [2]", "result": 0.54, "unit": "nM"}
    ]},
    {"smiles": "CN(CC(=O)N[C@@H](Cc1ccccc1)C(=O)N[C@@H](CO)C(=O)N1Cc2ccccc2C[C@@H]1C(=O)N1C2CCCCC2C[C@H]1C(=O)N[C@@H](CCCN=C(N)N)C(=O)O)C(=O)[C@@H]1C[C@H](O)CN1C(=O)[C@@H]1CCCN1C(=O)[C@H](CCCN=C(N)N)NC(=O)[C@H](N)CCCN=C(N)N", "note": "(some centres not stated)", "values": [
      {"measurement": "Ki", "setting": "B2 bradykinin receptor [2]", "result": 30.8, "unit": "nM"}
    ]}
  ]
}
